Assay outcomes as filed in PubChem.
SIAE primary: inhibitors of human sialic acid acetylesterase SIAE | Q9HAT2 | SIAE FP-Rh probe binding, fluorescence polarization | inhibition, % at 9.66 µM | 370,000 compounds, 0.69% hits;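 active means inhibition above a cutoff: mean of compounds within the control limits plus 3 SD of those, cut at about 17% in these data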;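 further: 0% = plate median of compound wells and 100% = probe without SIAE protein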
GSTO1 inh: GSTO1 inhibition, counter-screen for RBBP9 inhibitors. 300,000 compounds, 1.1% hits. recombinant GSTO1, activity-based probe fluorescence polarization. P78417. inhibition, % at 5.96 µM;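 active means inhibition above the campaign mean inhibition plus 3 SD, cut at about 35% in these data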;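 further: 0% = GSTO1-1 with DMSO and 100% = wells lacking GSTO1-1 enzyme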
PAD4 inh: PAD4 (human) enzyme inhibition. Q9UM07. recombinant PAD4, RCA probe fluorescence polarization. inhibition, % at 6.36 µM. 330,000 compounds, 0.41% hits;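 active means percent inhibition above a cutoff equal to the mean of all tested compounds plus 3 SD, cut at about 15% in these data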;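 further: 0% = PAD4 with RCA probe and DMSO and 100% = probe without PAD4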
Target sequence (Q9UM07 whole entry, looked up): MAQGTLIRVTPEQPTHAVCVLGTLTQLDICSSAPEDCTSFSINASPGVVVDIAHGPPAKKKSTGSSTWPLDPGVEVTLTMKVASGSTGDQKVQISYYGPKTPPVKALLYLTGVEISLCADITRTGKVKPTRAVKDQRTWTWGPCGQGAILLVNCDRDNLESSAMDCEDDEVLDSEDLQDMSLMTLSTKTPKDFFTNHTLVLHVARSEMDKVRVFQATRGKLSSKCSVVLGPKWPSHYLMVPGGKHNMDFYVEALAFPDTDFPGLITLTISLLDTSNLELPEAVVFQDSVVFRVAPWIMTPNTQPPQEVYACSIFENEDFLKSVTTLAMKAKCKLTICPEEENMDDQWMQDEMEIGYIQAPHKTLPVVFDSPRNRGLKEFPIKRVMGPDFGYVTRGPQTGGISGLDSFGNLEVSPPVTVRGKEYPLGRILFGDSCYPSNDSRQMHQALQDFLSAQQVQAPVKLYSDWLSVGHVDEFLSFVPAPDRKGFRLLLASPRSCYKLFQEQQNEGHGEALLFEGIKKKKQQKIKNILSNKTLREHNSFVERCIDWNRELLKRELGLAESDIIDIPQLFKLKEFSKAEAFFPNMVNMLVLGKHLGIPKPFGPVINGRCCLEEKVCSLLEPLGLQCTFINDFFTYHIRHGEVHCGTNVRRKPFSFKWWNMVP
RBBP9 inh: inhibitors of human serine hydrolase RBBP9; recombinant RBBP9, FP-Rh probe fluorescence polarization; inhibition, % at 7.94 µM; 220,000 compounds, 0.2% hits; O75884;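 active means inhibition above the campaign mean of all tested compounds plus 3 SD, cut at about 14% in these data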;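 further: plate controls were DMSO wells with RBBP9 for no effect and wells lacking RBBP9 protein for full effect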
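Test system – recombinant human RBBP9 · Input – RBBP9 2.5 µM in dispensing solution, pre-mixing · Medium – Tris buffer pH 8.0, NaCl, Pluronic · Schedule – preincubation 30 min plus labeling 45 min at 25 °C · Measured by – fluorescence polarization · Measure – % inhibition · Controls – DMSO and no-protein wells · Replicates – one well per compound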
PRMT1 FP inh: PRMT1 (human) inhibition, primary screen | recombinant PRMT1, activity-based probe fluorescence polarization | inhibition, % at 2.79 µM | 370,000 compounds, 1.3% hits;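 active means inhibition above about 21% made by adding two undisclosed values, limit read from the data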
PRMT1 confirm: confirmation of human PRMT1 inhibitors; recombinant His-PRMT1, activity-based probe fluorescence polarization; inhibition, % at 2.79 µM; shares compounds with PRMT1 FP inh; 3,300 compounds, 42% hits;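 active means mean inhibition across replicates above the hit cutoff derived for the earlier primary screen, cut at about 22% in these data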
The depositor's hits bear a star; . = no result shown. A selection: hits, their analogues and other compounds. The true share with any hit is near 2.7%.

SMILES	SIAE primary	GSTO1 inh	PAD4 inh	RBBP9 inh	PRMT1 FP inh	PRMT1 confirm
COc1ccc(C(c2nnnn2C(C)(C)C)N2CCN(c3nc4ccccc4s3)CC2)cc1 (stereo not drawn)	-4	.	.	-10	-3	.
Cc1[nH]c(SCC(=O)Nc2cc(S(C)(=O)=O)ccc2Cl)nc1Cc1ccccc1	-1	.	2	.	26*	9
Cc1ccc(/C=C/C(=O)Nc2ccc(S(N)(=O)=O)cc2)o1	-6	1	-2	7	76*	81*
CC(C)c1csc(CN2CCC(C(=O)Nc3cccc(-c4ccco4)c3)CC2)n1	-21	.	.	.	27*	-1
CCOc1ccc2nc(SC3CC(=O)N(c4cccc(OC)c4)C3=O)sc2c1 (stereo not drawn)	-2	14	-2	-1	38*	26*
CC1(C)SCC(C(=O)O)N1C=O (stereo not drawn)	2	9	0	0	26*	2
Cc1ccc(-c2cc(C(=O)N3CC(C)CC(C)C3)c3ccccc3n2)o1 (stereo not drawn)	1	8	-1	.	64*	29*
O=C(CN1CCOCC1)N/N=C/c1ccc(-c2ccc(C(=O)O)cc2)o1	-1	6	0	-1	3	.
CC1(OC(=O)CCc2ccccc2)C(=O)C=C2C=C(c3ccc(C#N)cc3)N(C(CO)CO)C=C2C1=O (stereo not drawn)	-1	21	-17	.	5	.
CCCc1ccc(Oc2cn[nH]c2-c2ccc(O)cc2O)cc1	8	13	-2	-7	-1	.
Cc1ccc(NC(=O)c2ccc(Cl)c(N3C(=O)C=CC3=O)c2)cc1	-15	-12	-3	-10	92*	89*
Cc1ccc(CCC2C3=C(CCCC3=O)OC3=C2C(=O)CCC3)cc1	-5	-1	-3	3	1	.
COc1ccccc1NC(=O)CSC1=NC(=O)C(NC(C)=O)C(=O)N1 (stereo not drawn)	-1	0	8	-8	25*	9
O=C(NCc1ccco1)c1cccnc1-c1nc2ccccc2s1	10	10	9	-11	42*	46*
N#Cc1ccc(C(=O)N2CCN(S(=O)(=O)c3ccc(Br)s3)CC2)cc1	-1	0	3	-11	-7	.
CC1(C)CC(=O)C(CS(=O)(=O)c2ccccc2)=C(O)C1	1	6	-6	.	27*	22*
COc1ccc(N2CCN(C(=O)C(=O)c3cc(OC)c4ccccc4c3)CC2)cc1	1	.	.	.	-2	.
O=c1cc(-c2ccccc2)nc2cc(-c3ccc(Br)cc3)[nH]n12	3	-3	-4	.	0	.
O=C(NCCC1=CCCCC1)c1ccc(Cl)cc1	.	7	2	-6	.	.
O=c1c2cc(N3CCOCC3)ccc2[nH]c(=S)n1Cc1ccco1	7	21	-2	.	32*	65*
CCOc1ccccc1C(=O)N(C)Cc1cc2ccccc2[nH]c1=O	-1	-4	2	-7	0	.
CC(=O)c1cccc(-n2c(CCC(=O)O)ccc2-c2cccs2)c1	3	8	-1	-9	68*	16
CCS(=O)(=O)C1=NN2C(=N)/C(=C\c3ccc(SCc4ccco4)o3)C(=O)N=C2S1	-69	.	.	-14	30*	21
CC(=O)c1ccc(NC(=S)NC(=O)/C=C/c2ccco2)cc1	6	-3	-2	.	11	.
CCOC(=O)C1Nc2ccc(C(F)(F)F)cc2C2c3ccccc3CC12 (stereo not drawn)	8	4	3	.	-1	.
SMILES	SIAE primary	GSTO1 inh	PAD4 inh	RBBP9 inh	PRMT1 FP inh	PRMT1 confirm
COc1cc(NC(=O)Cn2nc(-c3ccc(F)cc3)ccc2=O)ccc1-n1cnnn1	6	3	-2	-17	-2	.
Cc1cc(C)c2c(=O)n(CC(=O)Nc3cccc(Cl)c3C)sc2n1	6	14	1	-7	97*	92*
CCC(Oc1ccccc1)C(=O)Nc1ccccc1OC (stereo not drawn)	-8	-3	-8	-2	0	.
N#C/C(C(=O)NCc1ccccc1)=C1\SC(CCO)C(=O)N1c1ccccc1 (stereo not drawn)	-1	4	0	1	2	.
CSc1ccc(/C=C/C(=O)c2ccc(NC(=O)C(C)C)cc2)cc1	-33	-34	2	-17	1	.
COC(=O)CCC(=O)OC1(C)C(=O)C=C2C=C(C3CC3)N(c3ccc(CO)cc3)C=C2C1=O (stereo not drawn)	.	21	-5	.	.	.
